# Experimental data from ChEMBL document CHEMBL1148728, “Synthesis, biological activity, and crystal structure of potent nonnucleoside inhibitors of HIV-1 reverse transcriptase that retain activity against mutant forms of the enzyme” (J Med Chem, 2007).
# Activity calls are given as the source filed them. The rule behind the calls is not given here.
# Key:
# [1] = tested on: Human immunodeficiency virus 1; test: Antiviral activity against HIV1 with RT Y181C mutation by cytopathic cell killing assay; assay type: functional, organism-based
# [2] = target: Human immunodeficiency virus type 1 reverse transcriptase (Human immunodeficiency virus 1, UniProt Q72547); test: Inhibition of HIV1 NL4-3 reverse transcriptase
# [3] = tested on: Human immunodeficiency virus 1; test: Antiviral activity against HIV1 infected CEM cells; assay type: functional, organism-based; conditions: for EC50: Human immunodeficiency virus 1, CCRF-CEM; for Activity: CCRF-CEM
# In short: (§1)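 Cell-based assay in HIV-1-infected CEM cells, read out as protection from virus-induced cell killing.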
# [4] = Toxicity against CEM cells; assay type: cell-based; conditions: human, CEM (CCRF-CEM) cells; read-out: TC50 (the source's name)
# [5] = tested on: Human immunodeficiency virus 1; test: Antiviral activity against HIV1 with RT K101E mutation by cytopathic cell killing assay; assay type: functional, organism-based
# [6] = tested on: Human immunodeficiency virus 1; test: Antiviral activity against HIV1 with RT L100I mutation by cytopathic cell killing assay; assay type: functional, organism-based
# [7] = tested on: Human immunodeficiency virus 1; test: Antiviral activity against HIV1 with RT V108I mutation by cytopathic cell killing assay; assay type: functional, organism-based
# [8] = tested on: Human immunodeficiency virus 1; test: Antiviral activity against wild type HIV1 NL4-3 by cytopathic cell killing assay; assay type: functional, organism-based; conditions: Human immunodeficiency virus 1, NL4-3; in short: as §1
# [9] = tested on: Human immunodeficiency virus 1; test: Antiviral activity against HIV1 with RT K103N mutation by cytopathic cell killing assay; assay type: functional, organism-based
# [10] = target: Human immunodeficiency virus type 1 reverse transcriptase (Human immunodeficiency virus 1) (UniProt Q72547); test: Inhibition of HIV1 reverse transcriptase at 1 uM
# In short: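 Wild-type HIV-1 RT enzyme screen with rC-dG template-primer. Percent inhibition is the mean of two experiments, each run in triplicate.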
# [11] = tested on: Human immunodeficiency virus 1; test: Antiviral activity against HIV1 with RT Y188C mutation by cytopathic cell killing assay; assay type: functional, organism-based
# [12] = tested on: Human immunodeficiency virus 1; test: Antiviral activity against HIV1 with RT V106A mutation by cytopathic cell killing assay; assay type: functional, organism-based
inhibition [10] [%],Compound,EC50 [1] [nM],IC50 [2] [nM],EC50 [3] [nM],CC50 [4] [nM],EC50 [5] [nM],EC50 [6] [nM],EC50 [7] [nM],EC50 [8] [nM],EC50 [9] [nM],EC50 [11] [nM],EC50 [12] [nM],Activity [3]
,COc1cccc2c1nc(-c1c(F)cccc1F)n2Cc1c(F)cccc1F,260,7.3,60,44300,2820,160,2820,60,> 50000,,,
,CNc1cccc2c1nc(-c1c(F)cccc1F)n2Cc1c(F)cccc1F,,4940,1700,27200,,,,,,,,
1,Cc1cccc2nc(-c3c(F)cccc3F)n(Cc3c(F)cccc3F)c12,,,,,,,,,,,,
26,Cc1ccc2c(nc(-c3c(F)cccc3F)n2Cc2c(F)cccc2F)c1C,,,,,,,,,,,,
,COCc1cccc2c1nc(-c1c(F)cccc1F)n2Cc1c(F)cccc1F,,,60,,,,,,,,,
,[N-]=[N+]=NCc1cccc2c1nc(-c1c(F)cccc1F)n2Cc1c(F)cccc1F,280,,45,> 100000,600,80,26,45,1480,220,610,
,CCc1cccc2c1nc(-c1c(F)cccc1F)n2Cc1c(F)cccc1F,7180,17500,820,26100,> 50000,2480,> 50000,900,> 50000,,,
,N#Cc1cccc2c1nc(-c1c(F)cccc1F)n2Cc1c(F)cccc1F,,,430,26700,,,,,,,,
,Nc1cccc2c1nc(-c1c(F)cccc1F)n2Cc1c(F)cccc1F,9200,280,460,26300,> 20000,1200,3300,400,3100,2000,,
22,Cc1ccc2c(c1)nc(-c1c(F)cccc1F)n2Cc1c(F)cccc1F,,,,,,,,,,,,
,CC(=O)NCc1cccc2c1nc(-c1c(F)cccc1F)n2Cc1c(F)cccc1F,,,,20800,,,,,,,,inactive
42,Cc1ccc2nc(-c3c(F)cccc3F)n(Cc3c(F)cccc3F)c2c1,,,,,,,,,,,,
,O=Cc1cccc2c1nc(-c1c(F)cccc1F)n2Cc1c(F)cccc1F,,,120,820,,,,,,,,
,CN(C)C(=O)c1cccc2c1nc(-c1c(F)cccc1F)n2Cc1c(F)cccc1F,,,,80100,,,,,,,,inactive
,Cc1ccnc2c1NC(=O)c1cccnc1N2C1CC1 [NEVIRAPINE],4900,,35,,1100,720,200,100,1090,100,2360,
,NC(=O)c1cccc2c1nc(-c1c(F)cccc1F)n2Cc1c(F)cccc1F,,,4900,> 100000,,,,,,,,
,O=C(O)c1cccc2c1nc(-c1c(F)cccc1F)n2Cc1c(F)cccc1F,,,,23500,,,,,,,,inactive
,Oc1cccc2c1nc(-c1c(F)cccc1F)n2Cc1c(F)cccc1F,,,650,> 100000,,,,,,,,

inhibition [10] [%],Compound,EC50 [1] [nM],IC50 [2] [nM],EC50 [3] [nM],CC50 [4] [nM],EC50 [5] [nM],EC50 [6] [nM],EC50 [7] [nM],EC50 [8] [nM],EC50 [9] [nM],EC50 [11] [nM],EC50 [12] [nM],Activity [3]
48,Fc1cccc(F)c1Cn1c(-c2c(F)cccc2F)nc2cc(Cl)ccc21,,,,,,,,,,,,
,CC(=O)N(C)Cc1cccc2c1nc(-c1c(F)cccc1F)n2Cc1c(F)cccc1F,,,580,20600,,,,,,,,
,CC(C)c1cccc2c1nc(-c1c(F)cccc1F)n2Cc1c(F)cccc1F,,,6340,27000,,,,,,,,
30,O=[N+]([O-])c1ccc2c(c1)nc(-c1c(F)cccc1F)n2Cc1c(F)cccc1F,,,,,,,,,,,,
,COC(=O)c1cccc2c1nc(-c1c(F)cccc1F)n2Cc1c(F)cccc1F,,158000,,57700,,,,,,,,inactive
,CN(C)c1cccc2c1nc(-c1c(F)cccc1F)n2Cc1c(F)cccc1F,,40000,2370,> 100000,,,,,,,,
,Fc1cccc(F)c1Cn1c(-c2c(F)cccc2F)nc2c(CCl)cccc21,2380,,180,13400,460,80,210,160,3340,570,4700,
43,Fc1cccc(F)c1Cn1c(-c2c(F)cccc2F)nc2cc(Br)ccc21,,,,,,,,,,,,
69,Fc1cccc(F)c1Cn1c(-c2c(F)cccc2F)nc2ccc(Cl)cc21,,,,,,,,,,,,
,CC(=O)Nc1cccc2c1nc(-c1c(F)cccc1F)n2Cc1c(F)cccc1F,> 100000,54700,1480,39300,,3250,,1970,> 100000,,,
,CC(=O)N(C)c1cccc2c1nc(-c1c(F)cccc1F)n2Cc1c(F)cccc1F,400,320,20,> 100000,640,1660,> 10000,40,> 10000,540,50,
,NCc1cccc2c1nc(-c1c(F)cccc1F)n2Cc1c(F)cccc1F,12800,,37,49300,1490,,2510,1360,> 50000,11600,9230,
,N=C(NO)c1cccc2c1nc(-c1c(F)cccc1F)n2Cc1c(F)cccc1F,,,190,23100,,,,,,,,
,OCc1cccc2c1nc(-c1c(F)cccc1F)n2Cc1c(F)cccc1F,720,,23,58100,5000,20,23,48,13600,170,5900,
,CC(=O)OCc1cccc2c1nc(-c1c(F)cccc1F)n2Cc1c(F)cccc1F,2320,,59,55800,25,68,13,62,27,33,4500,
,N#CCc1cccc2c1nc(-c1c(F)cccc1F)n2Cc1c(F)cccc1F,2200,,60,,,,,60,4200,,,
37,Cc1cc(C)c2nc(-c3c(F)cccc3F)n(Cc3c(F)cccc3F)c2c1,,,,,,,,,,,,
,O=[N+]([O-])c1cccc2c1nc(-c1c(F)cccc1F)n2Cc1c(F)cccc1F,,1880,2400,30100,,,,,,,,

Compound,inhibition [10] [%],EC50 [1] [nM],IC50 [2] [nM],EC50 [3] [nM],CC50 [4] [nM],EC50 [5] [nM],EC50 [6] [nM],EC50 [7] [nM],EC50 [8] [nM],EC50 [9] [nM],EC50 [11] [nM],EC50 [12] [nM],Activity [3]
Fc1cccc(F)c1Cn1c(-c2c(F)cccc2F)nc2c(Cl)cccc21,75,8400,2630,440,30400,> 20000,300,3200,500,10200,3400,,
Cc1cccc2c1nc(-c1c(F)cccc1F)n2Cc1c(F)cccc1F,71,6000,200,440,> 100000,16700,300,2800,500,8100,2300,,
Fc1cccc(F)c1Cn1c(-c2c(F)cccc2F)nc2ccccc21,50,,110,1700,18800,,,,,,,,
Fc1cccc(F)c1Cn1c(-c2c(F)cccc2F)nc2c(Br)cccc21,78,10700,1610,370,24500,> 20000,500,4200,500,> 20000,3700,,
